Results published in ChEMBL document CHEMBL1128463, “Design, synthesis, and antiviral activity of certain 2,5,6-trihalo-1-(beta-D-ribofuranosyl)benzimidazoles” (J Med Chem, 1995).

How the values were obtained:
[1] = tested on: Human betaherpesvirus 5; experiment: Compound was evaluated for the antiviral activity against HCMV determined by using Plaque assay; format: functional, organism-based
In short: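 Towne strain HCMV (plaque-purified P0) on HFF monolayers, about 100 PFU/cm², 2 h adsorption at 37 °C. Compounds added in growth medium, four to eight concentrations, duplicate wells. Incubated 7–10 days at 37 °C, then crystal violet stain and microscopic plaque count. Percent plaque reduction versus no-drug wells, regressed on log concentration to give IC50.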

[2] = tested on: KB; experiment: Compound was evaluated for the inhibition of KB cell growth determined in quadruplicate assay; format: functional, cell-based; details: Homo sapiens
In short: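 KB cells at 3000–5000/well, compound added in quadruplicate at six to eight concentrations, 48 h at 37 °C (about two population doublings). Cells fixed with ethanol, stained with crystal violet, eluted dye read at 570 nm. IC50 from regression of percent inhibition on log concentration.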

[3] = tested on: HFF; experiment: Compound was evaluated for the visual cytotoxicity scored on HFF cells at time of HCMV plaque enumeration; format: functional, cell-based; details: Homo sapiens
In short: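 Stationary HFF cells not affected by virus in the HCMV plaque assay, inspected microscopically for cytotoxicity when plaques were counted (after 7–10 days at 37 °C). Reported as IC50.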

[4] = tested on: Human alphaherpesvirus 1; experiment: Compound was evaluated for the antiviral activity against HSV-1 determined by using ELISA method; format: functional, organism-based
In short: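 HSV-1 (KOS strain in most experiments) at 100 PFU/well on BSC-1 cells (10 000/well), drug in quadruplicate, 3–5 days at 37 °C. Wells blocked, probed with HRP-conjugated rabbit anti-HSV-1 antibody, developed with tetramethylbenzidine and read at 450 and 570 nm. Percent absorbance reduction versus virus-only wells; IC50 from regression on log concentration.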

[5] = tested on: Human betaherpesvirus 5; experiment: Compound was evaluated for the antiviral activity against HCMV determined by using Yield reduction assay; format: functional
In short: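 HFF cells at 12 500 cells/well, infected with Towne HCMV at MOI 0.5–1 PFU/cell. Compounds added after adsorption, 1:3 serial dilutions spanning about 1000-fold (e.g. 100–0.14 μM), in duplicate. 7 days at 37 °C, one freeze-thaw, then progeny titred by plaque count on fresh HFF plates. Reported as IC90.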

SMILES | IC50 [1] | IC50 [2] | IC50 [3] | IC50 [4] | IC90 [5]
Clc1cc2nc(Br)[nH]c2cc1Cl | 12 µM | 56 µM | 21 µM | – | –
Clc1nc2cc(Cl)c(Cl)cc2[nH]1 | 6.4 µM | 19 µM | 24 µM | 51 µM | –
OC[C@H]1O[C@H](n2c(Br)nc3cc(Cl)c(Cl)cc32)[C@@H](O)[C@H]1O | 0.7 µM | > 100 µM | 118 µM | 130 µM | 200 nM
CC(=O)OC[C@H]1O[C@@H](n2c(Br)nc3cc(Cl)c(Cl)cc32)[C@H](OC(C)=O)[C@@H]1OC(C)=O | 1.5 µM | 25 µM | 100 µM | > 100 µM | 200 nM
CC(=O)OC[C@H]1O[C@@H](n2c(Cl)nc3cc(Cl)c(Cl)cc32)[C@H](OC(C)=O)[C@@H]1OC(C)=O | 2 µM | > 100 µM | 100 µM | – | 200 nM
OC[C@H]1O[C@@H](n2c(Cl)nc3cc(Cl)c(Cl)cc32)[C@H](O)[C@@H]1O | 2.9 µM | 210 µM | 238 µM | 102 µM | 1400 nM
Nc1nc2cc(Cl)c(Cl)cc2n1C1O[C@H](CO)[C@@H](O)[C@H]1O (some centres not stated) | 40 µM | 40 µM | 32 µM | 50 µM | 8000 nM
OC[C@H]1OC(n2c(I)nc3cc(Cl)c(Cl)cc32)[C@H](O)[C@@H]1O (some centres not stated) | 30 µM | 23 µM | 118 µM | 21 µM | 26000 nM
OC[C@H]1OC(n2c(O)nc3cc(Cl)c(Cl)cc32)[C@H](O)[C@@H]1O (some centres not stated) | > 100 µM | – | 100 µM | – | –
O=[N+]([O-])c1c(Cl)c(Cl)cc2c1nc(O)n2C1O[C@H](CO)[C@@H](O)[C@H]1O (some centres not stated) | > 100 µM | – | 100 µM | > 100 µM | –
Nc1nc2cc(Cl)c(Cl)cc2[nH]1 | 100 µM | > 100 µM | 100 µM | > 100 µM | –
OC[C@H]1O[C@@H](n2cnc3cc(Cl)c(Cl)cc32)[C@H](O)[C@@H]1O [DICHLORORIBOBENZIMIDAZOLE] | – | 36 µM | 24 µM | – | 19000 nM
O=C(O)P(=O)(O)O [FOSCARNET SODIUM] | – | – | > 100 µM | – | –
Nc1nc2c(ncn2COC(CO)CO)c(=O)[nH]1 [GANCICLOVIR] | – | > 100 µM | > 100 µM | – | 1600 nM
